Here are results for two molecules from ChEMBL document CHEMBL1140867, “Photodynamic molecular beacon triggered by fibroblast activation protein on cancer-associated fibroblasts for diagnosis and treatment of epithelial cancers” (J Med Chem, 2009).

Peptide text beside a SMILES is read from it. * marks the point of attachment. Pyropheophorbide(a) = C=Cc1c(C)c2cc3nc(c4c5[nH]c(cc6nc(cc1[nH]2)C(C)=C6CC)c(C)c5C(=O)C4)[C@@H](CCC(=O)*)[C@@H]3C

Series [1] deals with HEK293. The series is described as follows: Photocytotoxicity against mouse FAP expressing HEK293 cells assessed as reduction of cell viability at 4 uM in presence of 2 J cm'-2 radiation by MTT assay. The series is classed as functional, Homo sapiens. The method in brief:
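HEK-mFAP and HEK-Vector cells, 2.5×10^4 per well, grown 2 days, then incubated 24 h with compound diluted in FBS-free DMEM (DMSO/Tween 80 formulation) at 8 or 4 µM. Cells rinsed and refed, then irradiated with a 670 nm laser at 130 mW cm⁻², 16 s (2 J cm⁻²) or kept dark. Incubated overnight; MTT 2 h, SDS/HCl solubilization, absorbance read at 570 nm.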

Substrate in series [2]: C=Cc1c(C)c2cc3nc(c4c5[nH]c(cc6nc(cc1[nH]2)C(C)=C6CC)c(C)c5C(=O)C4)[C@@H](CCC(=O)N[C@H](C(=O)N[C@@H](CO)C(=O)NCC(=O)N1CCC[C@H]1C(=O)N[C@@H](CC(N)=O)C(=O)N[C@@H](CCC(N)=O)C(=O)N[C@@H](CCC(=O)O)C(=O)N[C@@H](CCC(N)=O)C(=O)N[C@@H](CCCCNOC(=O)CCCN(C)c1ccc(/N=N/c2cccc4nc5ccc(N(CC)CC)cc5[n+](-c5ccccc5)c24)cc1)C(N)=O)[C@@H](C)O)[C@@H]3C
The series is described as follows: Activity of mouse FAP assessed as enzyme mediated drug cleavage by measuring increase in fluorescence intensity. The gist of the method:
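Purified murine FAP (2 µg) with substrate at 0.1–6 µM in 1 mL 0.12 M NaCl/0.12 M TRIS pH 7.37 (substrate first dissolved in DMSO/Tween 80), 37 °C. Fluorescence followed continuously at ex 650/em 675 nm; excess mFAP (10 µg) added after 1 h. Initial rates (10% depletion), triplicate; Vmax, Km, kcat and kcat/Km from nonlinear Michaelis–Menten fit.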

For the molecule `C=Cc1c(C)c2cc3nc(c4c5[nH]c(cc6nc(cc1[nH]2)C(C)=C6CC)c(C)c5C(=O)C4)[C@@H](CCC(=O)N[C@H](C(=O)N[C@@H](CO)C(=O)NCC(=O)N1CCC[C@H]1C(=O)N[C@@H](CC(N)=O)C(=O)N[C@@H](CCC(N)=O)C(=O)N[C@@H](CCC(=O)O)C(=O)N[C@@H](CCC(N)=O)C(=O)N[C@@H](CCCCN)C(N)=O)[C@@H](C)O)[C@@H]3C` ({Pyropheophorbide(a)}-TSGPNQEQK-NH2), the Activity in series [1] turned out to be 40%.

B1: Prolyl endopeptidase FAP (Mus musculus), P97321 (protein)
chain: MKTWLKTVFGVTTLAALALVVICIVLRPSRVYKPEGNTKRALTLKDILNGTFSYKTYFPNWISEQEYLHQSEDDNIVFYNIETRESYIILSNSTMKSVNATDYGLSPDRQFVYLESDYSKLWRYSYTATYYIYDLQNGEFVRGYELPRPIQYLCWSPVGSKLAYVYQNNIYLKQRPGDPPFQITYTGRENRIFNGIPDWVYEEEMLATKYALWWSPDGKFLAYVEFNDSDIPIIAYSYYGDGQYPRTINIPYPKAGAKNPVVRVFIVDTTYPHHVGPMEVPVPEMIASSDYYFSWLTWVSSERVCLQWLKRVQNVSVLSICDFREDWHAWECPKNQEHVEESRTGWAGGFFVSTPAFSQDATSYYKIFSDKDGYKHIHYIKDTVENAIQITSGKWEAIYIFRVTQDSLFYSSNEFEGYPGRRNIYRISIGNSPPSKKCVTCHLRKERCQYYTASFSYKAKYYALVCYGPGLPISTLHDGRTDQEIQVLEENKELENSLRNIQLPKVEIKKLKDGGLTFWYKMILPPQFDRSKKYPLLIQVYGGPCSQSVKSVFAVNWITYLASKEGIVIALVDGRGTAFQGDKFLHAVYRKLGVYEVEDQLTAVRKFIEMGFIDEERIAIWGWSYGGYVSSLALASGTGLFKCGIAVAPVSSWEYYASIYSERFMGLPTKDDNLEHYKNSTVMARAEYFRNVDYLLIHGTADDNVHFQNSAQIAKALVNAQVDFQAMWYSDQNHGISSGRSQNHLYTHMTHFLKQCFSLSD
By Km is commonly meant the concentration of substrate that gives half-maximal velocity. The Vmax is the rate approached at saturating substrate. One may read the kcat as the maximal rate divided by the concentration of active sites. On to B1, for which, in series [2], the Km turned out to be 1.02 µM, the Vmax was 36 pmol/min and the kcat was found to be 0.0292 s⁻¹.
